ChEMBL document CHEMBL1932969, “Acyl derivatives of boswellic acids as inhibitors of NF-κB and STATs” (Bioorg Med Chem Lett, 2012)
Calls of active or inactive are those of the source. No cut-off for these calls is given here.

How the values were obtained:
DU-145 = experiment: Anticancer activity against human DU145 cells assessed as growth inhibition at 50 uM after 48 hrs by SRB assay; type: functional; conditions: DU-145, 48 h, read-out: GI
Procedure, shortened: (§1)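 Cells exposed to test compounds at 50 µM for 48 h. Read-out is percent growth inhibition, with SEM given. 5-Fluorouracil and adriamycin serve as reference agents.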

PC-3 = experiment: Anticancer activity against human PC3 cells assessed as growth inhibition at 50 uM after 48 hrs by SRB assay; type: functional; conditions: PC-3, 48 h, read-out: GI; procedure, shortened: as §1
HL-60 [1] = experiment: Induction of apoptosis in p53-deficient human HL60 cells assessed as DNA fragmentation at 50 uM after 6 hrs by agarose gel electrophoresis; type: functional, cell-based
Procedure, shortened: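 2 × 10⁶ HL-60 cells treated with derivatives at 50 µM for 6 h, then scored for an apoptotic DNA ladder of 180–200 bp fragments or multiples. The positive control is 4 µM camptothecin for 6 h.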

HL-60 [2] = experiment: Anticancer activity against human HL60 cells after 48 hrs by MTT assay; type: functional, cell-based; conditions: HL-60, 48 h
Procedure, shortened: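 Cell proliferation measured by MTT. Cells are incubated with each analog for 48 h at the indicated concentrations, then MTT reduction is read as an index of viability. OD of the untreated control is taken as 100% viability, and IC50 is derived from this.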

HL-60 [3] = experiment: Induction of necrosis in p53-deficient human HL60 cells at 50 uM after 6 hrs by FITC-conjugated annexinV/PI-based flow cytometric analysis; type: functional, cell-based
Procedure, shortened: (§2)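 HL-60 cells incubated with each analog at 50 µM for 6 h, stained with annexin V-FITC/propidium iodide and analysed by flow cytometry. Lower right quadrant is apoptotic, upper right post-apoptotic, upper left necrotic. Three experiments, with representative dot plots shown.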

HL-60 [4] = experiment: Induction of autophagy in p53-deficient human HL60 cells at 50 uM after 6 hrs by acridine orange staining; type: functional, cell-based
Procedure, shortened: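 Autophagy scored by flow cytometry of HL-60 cells stained with acridine orange after 6 h exposure.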

HL-60 [5] = experiment: Induction of apoptosis in p53-deficient human HL60 cells assessed as post-apoptotic cells at 50 uM after 6 hrs by FITC-conjugated annexinV/PI-based flow cytometric analysis (reference value: 1 %); type: functional; procedure, shortened: as §2
HL-60 [6] = experiment: Induction of apoptosis in p53-deficient human HL60 cells assessed as apoptotic cells at 50 uM after 6 hrs by FITC-conjugated annexinV/PI-based flow cytometric analysis (reference value: 5 %); type: functional; procedure, shortened: as §2
HT-29 = experiment: Anticancer activity against human HT-29 cells assessed as growth inhibition at 50 uM after 48 hrs by SRB assay; type: functional; conditions: HT-29, 48 h, read-out: GI; procedure, shortened: as §1
SW-620 = experiment: Anticancer activity against human SW620 cells assessed as growth inhibition at 50 uM after 48 hrs by SRB assay; type: functional; conditions: SW-620, 48 h, read-out: GI; procedure, shortened: as §1
COLO 205 = experiment: Anticancer activity against human COLO205 cells assessed as growth inhibition at 50 uM after 48 hrs by SRB assay; type: functional; conditions: COLO 205, 48 h, read-out: GI; procedure, shortened: as §1
HEp-2 = experiment: Anticancer activity against human Hep2 cells assessed as growth inhibition at 50 uM after 48 hrs by SRB assay; type: functional; conditions: HEp-2, 48 h, read-out: GI; procedure, shortened: as §1

Row | SMILES | inhibition of growth at 50 µM (DU-145) | inhibition of growth at 50 µM (PC-3) | Activity (HL-60 [1]) | IC50 (HL-60 [2]) | Activity (HL-60 [3]) | Activity (HL-60 [4]) | Activity (HL-60 [5]) | Activity (HL-60 [6]) | inhibition of growth at 50 µM (HT-29) | inhibition of growth at 50 µM (SW-620) | inhibition of growth at 50 µM (COLO 205) | inhibition of growth at 50 µM (HEp-2)
1 | CCC(=O)O[C@@H]1CC[C@@]2(C)[C@@H](CC[C@]3(C)[C@@H]2CC=C2[C@@H]4[C@@H](C)[C@H](C)CC[C@]4(C)CC[C@]23C)[C@@]1(C)C(=O)O | 91% | 93% | Active | 13 µM | inactive | inactive | 24% | 23% | 93% | 94% | 84% | 86%
2 | CCC(=O)O[C@H]1CC[C@@]2(C)[C@@H](CC[C@]3(C)[C@@H]2CC=C2[C@@H]4[C@@H](C)[C@H](C)CC[C@]4(C)CC[C@]23C)[C@@]1(C)C(=O)O | 88% | 95% | Active | 12 µM | inactive | inactive | 20% | 18% | 92% | 89% | 86% | 87%
3 | C[C@H]1[C@H](C)CC[C@]2(C)CC[C@]3(C)C(=CC[C@@H]4[C@@]5(C)CC[C@@H](O)[C@](C)(C(=O)O)[C@@H]5CC[C@]43C)[C@H]12 [BOSWELLIC ACID] | 92% | 100% |  | 15 µM | inactive | inactive | 34% | 20% | 66% | 64% | 85% | 43%
4 | CCC(=O)O[C@@H]1CC[C@@]2(C)[C@@H](CC[C@]3(C)[C@@H]2C(=O)C=C2[C@@H]4[C@@H](C)[C@H](C)CC[C@]4(C)CC[C@]23C)[C@@]1(C)C(=O)O | 25% | 64% | Active | 16 µM | inactive | inactive | 17% | 21% | 89% | 85% | 87% | 69%
5 | CCCC(=O)O[C@@H]1CC[C@@]2(C)[C@@H](CC[C@]3(C)[C@@H]2CC=C2[C@@H]4[C@@H](C)[C@H](C)CC[C@]4(C)CC[C@]23C)[C@@]1(C)C(=O)O | 89% | 77% | Active | 14 µM | inactive | inactive | 13% | 31% | 95% | 93% | 88% | 94%
6 | COC(=O)[C@@]1(C)C(=O)CC[C@]2(C)[C@H]3C(=O)C=C4[C@@H]5[C@@H](C)[C@H](C)CC[C@]5(C)CC[C@@]4(C)[C@]3(C)CC[C@@H]12 | 23% | 3% |  |  |  |  |  |  | 17% | 11% | 30% | 10%
7 | C[C@H]1[C@H](C)CC[C@]2(C)CC[C@]3(C)C(=CC(=O)[C@@H]4[C@@]5(C)CC[C@@H](OC=O)[C@](C)(C(=O)O)[C@@H]5CC[C@]43C)[C@H]12 | 83% | 95% |  |  |  |  |  |  | 63% | 69% | 73% | 54%
8 | CC[C@@]1(O)C(=O)OCc2c1cc1n(c2=O)Cc2cc3ccccc3nc2-1 [CAMPTOTHECIN] |  |  |  |  |  |  | 7% | 18% |  |  |  | 
9 | CC(=O)O[C@H]1CC[C@@]2(C)[C@@H](CC[C@]3(C)[C@@H]2CC=C2[C@@H]4[C@@H](C)[C@H](C)CC[C@]4(C)CC[C@]23C)[C@@]1(C)C(=O)O | 87% | 56% |  |  |  |  |  |  | 31% | 35% | 32% | 42%
10 | C[C@H]1[C@H](C)CC[C@]2(C)CC[C@]3(C)C(=CC(=O)[C@@H]4[C@@]5(C)CC[C@H](OC(=O)CCC(=O)O)[C@](C)(C(=O)O)[C@@H]5CC[C@]43C)[C@H]12 | 83% | 62% |  |  |  |  |  |  | 17% | 4% | 28% | 19%
11 | CC(=O)O[C@@H]1CC[C@@]2(C)[C@@H](CC[C@]3(C)[C@@H]2CC=C2[C@@H]4[C@@H](C)[C@H](C)CC[C@]4(C)CC[C@]23C)[C@@]1(C)C(=O)O | 3% | 44% |  |  |  |  |  |  | 93% | 93% | 91% | 85%
12 | C[C@H]1[C@H](C)CC[C@]2(C)CC[C@]3(C)C(=CC(=O)[C@@H]4[C@@]5(C)CC[C@H](O)[C@](C)(C(=O)O)[C@@H]5CC[C@]43C)[C@H]12 | 84% | 70% |  |  |  |  |  |  | 44% | 45% | 49% | 51%
